Bioassay records deposited in PubChem BioAssay by several laboratories.
HIF act – HIF pathway transcriptional activation | U2OS HRE-luciferase reporter, luminescence; normalized: DMSO 0%, desferrioxamine 100% | actives 0.32% (n = 300,000) | AID 1910 | activation, % at 7.5 µM (by protocol);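 active means mean activation of at least 10% of the iron chelator positive control signal, with at least half of replicates also reaching 10%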
PP1 counter – blocks human PP1-alpha phosphatase, a PP5 counter-screen; AID 2235; purified PP1alpha, OMFP fluorescence; actives 0.9% (n = 320,000); P62136; inhibition, % at 6.7 µM;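 active means inhibition above the mean inhibition of all tested compounds plus 3 SD, computed separately for each screening campaign, cut at about 15% in these data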
Target sequence (P62136 whole entry, looked up): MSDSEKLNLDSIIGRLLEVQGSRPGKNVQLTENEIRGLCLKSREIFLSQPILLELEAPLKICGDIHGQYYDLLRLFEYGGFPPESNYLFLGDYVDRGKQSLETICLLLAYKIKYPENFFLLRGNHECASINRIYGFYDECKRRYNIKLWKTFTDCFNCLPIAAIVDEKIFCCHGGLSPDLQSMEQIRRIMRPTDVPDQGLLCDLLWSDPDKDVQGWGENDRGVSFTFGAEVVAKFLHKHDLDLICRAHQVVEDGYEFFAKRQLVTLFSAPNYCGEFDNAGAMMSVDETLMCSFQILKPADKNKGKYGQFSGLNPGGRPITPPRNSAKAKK
FID counter – displaces DNA intercalator in HCV helicase counter-screen; AID 1845; DNA fluorescent intercalator displacement, fluorescence; inhibition, % at 7.9 µM; actives 0.17% (n = 290,000); in the data active means inhibition above about 37%;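 further: 0% = vehicle and 100% = reference compound; higher means more ethidium bromide displaced from hairpin DNA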
HCV NS3 hel inh – blocks Hepatitis C virus NS3 helicase unwinding | NS3 helicase DNA unwinding, Cy5 molecular beacon fluorescence | inhibition, % at 10.9 µM | actives 0.56% (n = 290,000);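 active means inhibition above the mean of all tested compounds plus 3 SD, set per campaign, cut at about 35% in these data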;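 further: 0% = DMSO wells and 100% = thioflavine S control wells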
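Measured by: Cy5 fluorescence, 0 and 60 min reads / Assay system: NS3 helicase fragment of HCV / Control set: low DMSO, high thioflavine S at 110 µM / Times: 1 h reaction at 25 °C, ATP-initiated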
PP5 inh – PP5 (human) phosphatase inhibition; inhibition, % at 6.7 µM; actives 0.18% (n = 320,000); purified PP5c, OMFP substrate fluorescence; AID 1987;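 active means inhibition above the campaign's mean inhibition across all tested compounds plus 3 SD, cut at about 9.5% in these data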;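 further: 0% = DMSO only and 100% = 100 µM cantharidin control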
Numbers without * were called inactive. Compounds with a hit are over-represented: about 1.9% of the library has one in this group of screens.

`O=C1/C(=C2\C(=O)N(Cc3ccc(F)cc3)c3ccccc32)SC(=S)N1CCS(=O)(=O)O` gave HIF act 0, PP1 counter 4, FID counter 39*, HCV NS3 hel inh -24 and PP5 inh 2.
`COc1cc2c(cc1OC)C(C)N(C(=S)NC(=O)c1ccccc1)CC2` (stereo not given) gave HIF act 0, PP1 counter -2, FID counter -15, HCV NS3 hel inh 1 and PP5 inh 1.
For Cc1c2ccccc2cc[n+]1CCCS(=O)(=O)[O-] the results were HIF act 0, PP1 counter -6, FID counter -1, HCV NS3 hel inh 2 and PP5 inh 0.
CCN(CC)CCCNC(=O)c1ccc(N2CCCCC2)c(NS(=O)(=O)c2ccc(C)cc2)c1 was read as HIF act -2, PP1 counter 1, FID counter 51*, HCV NS3 hel inh -28 and PP5 inh 2.
Cc1ccc(-n2nc3c(N4CCC(C(=O)NCc5ccccc5C)CC4)nnc(C)c3c2C)cc1 was read as HIF act -6, PP1 counter 16*, FID counter 25, HCV NS3 hel inh -85 and PP5 inh 4.
CC1CCc2c(C(=O)Nc3ccc(N4CCOCC4)cc3)csc2C1 (stereo not given) was read as HIF act 1, PP1 counter -2, FID counter -8, HCV NS3 hel inh 28 and PP5 inh 3.
Cc1c(OCC(=O)N[C@@H](Cc2ccccc2)C(=O)O)ccc2c1oc(=O)c1ccccc12 was read as HIF act 0, PP1 counter 15*, FID counter 8, HCV NS3 hel inh -8 and PP5 inh 3.
`O=C1c2cccc3c([N+](=O)[O-])ccc(c23)C(=O)N1O` gave HIF act -7, PP1 counter 9, FID counter 2, HCV NS3 hel inh 9 and PP5 inh 1.
COc1cc(CNCCCN2CCOCC2)cc(Br)c1OCc1ccc(Cl)cc1 was read as HIF act -1, PP1 counter 5, FID counter 42*, HCV NS3 hel inh -78 and PP5 inh -1.
CC1(C)CC(c2nc(-c3ccc([N+](=O)[O-])cc3)cs2)CCO1 (stereo not given) was read as HIF act -1, PP1 counter 0, FID counter -4, HCV NS3 hel inh -7 and PP5 inh 0.
For CCn1c(SCC(=O)NNC(=O)c2ccc(C)cc2)nnc1C1CC1 the results were HIF act 0, PP1 counter -2, FID counter -8, HCV NS3 hel inh -4 and PP5 inh 3.
CCN(c1ccccc1)S(=O)(=O)c1ccc(C(=O)Nc2cccc(C)n2)cc1 was read as PP1 counter 2 and PP5 inh 6.
For Cc1ccc(/C=N/NC(=O)c2cccc(NC(=O)c3ccccc3C)c2)o1 the results were HIF act 0, PP1 counter -2, FID counter -20, HCV NS3 hel inh 2 and PP5 inh 3.
O=C(CN1C(=O)NC2(CCCC2)C1=O)OCCOc1ccc(Cl)cc1 was read as HIF act 0, PP1 counter -1 and PP5 inh 1.
`Cc1sc(NC(=S)NC(=O)C2CCCCC2)c(C(N)=O)c1C` gave HIF act 1, PP1 counter -1, FID counter -2, HCV NS3 hel inh 6 and PP5 inh 0.
For CC(C)(C)NC(=O)CN(Cc1ccc2c(c1)OCO2)C(=O)CNS(=O)(=O)c1ccc(F)cc1 the results were HIF act 19*, PP1 counter -1, FID counter -25, HCV NS3 hel inh -1 and PP5 inh -3.
Screening Cc1ccc(C)c(-c2cc(C(=O)Nc3cccc(C(=O)O)c3)c3ccccc3n2)c1 returned HIF act 39*, PP1 counter 4, FID counter -32, HCV NS3 hel inh 10 and PP5 inh 3.
For COc1ccc(C2c3[nH]c4ccccc4c3CCN2C(=O)Cc2nonc2C)c(F)c1 (stereo not given) the results were HIF act 2, PP1 counter 3, FID counter -24, HCV NS3 hel inh -13 and PP5 inh 3.
`CN(C)CCCN(C(=O)c1cc2ccccc2oc1=O)c1nc2ccc(F)cc2s1` gave HIF act 1, PP1 counter 7, FID counter 9, HCV NS3 hel inh -8 and PP5 inh 0.
For Cc1ccc(NC(=O)Nc2ccc3c(c2)OCO3)c(Br)c1 the results were HIF act 3, PP1 counter 17*, FID counter -8, HCV NS3 hel inh 26 and PP5 inh -11.
For CCOC(=O)c1c(-c2ccccc2)oc2ccc(OCC(O)CNCCN(C)C)cc12 (stereo not given) the results were HIF act -22, PP1 counter -8, FID counter 51*, HCV NS3 hel inh -80 and PP5 inh 2.
For CCCCN1CC(=O)N2[C@H](c3ccc(Cl)cc3)[C@@H]3C(=O)N(CC)C(=O)[C@@H]3[C@]2(C)C1=O the results were HIF act 0, PP1 counter 3, FID counter -13, HCV NS3 hel inh -2 and PP5 inh 1.
CCCC(=O)NC(c1ccc(OC)cc1)c1ccc2cccnc2c1O (stereo not given) was read as HIF act 74*, PP1 counter 6, FID counter -12, HCV NS3 hel inh -9 and PP5 inh 1.
Screening COC(=O)c1cccc(C23CC4(C2)[C@H](CN(Cc2cccnc2)[C@@H]4c2ccccc2)C3c2ccccc2)c1 (stereo not given in full) returned HIF act 0, PP1 counter 16* and PP5 inh 3.
N#CC1=C2SC=C(c3ccc(Br)cc3)N2CCCC1=O was read as HIF act 2, PP1 counter 3, FID counter -2, HCV NS3 hel inh -11 and PP5 inh 2.
Screening C=CCn1c(N2CCCCCC2)nc2c1c(=O)[nH]c(=O)n2C returned HIF act 30*, PP1 counter 1, FID counter -19, HCV NS3 hel inh 2 and PP5 inh -11.
For CCOc1ccc(NC(=O)c2c[nH]n3c(=O)cc(C4CCN(C(=O)OC(C)(C)C)CC4)nc23)cc1 the results were HIF act -1, PP1 counter 16*, FID counter -19, HCV NS3 hel inh -2 and PP5 inh 4.
O=C(CSc1nccc(=O)[nH]1)NCc1ccc2c(c1)OCO2 was read as HIF act 0, PP1 counter 16*, FID counter -2, HCV NS3 hel inh 8 and PP5 inh 2.
`COc1ccccc1OCC(=O)N/N=C/c1c(O)ccc2ccccc12` gave HIF act 18*, PP1 counter -1, FID counter -27, HCV NS3 hel inh 16 and PP5 inh 4.
`CCOc1ccc(C2C(C(=O)c3ccc(C)o3)=C(O)C(=O)N2Cc2cccnc2)cc1` (stereo not given) gave HIF act 0, PP1 counter 15*, FID counter -63, HCV NS3 hel inh 13 and PP5 inh 1.
Screening CCCCOc1cccc(C(=O)Nc2ccc(S(=O)(=O)Nc3nnc(CC)s3)cc2)c1 returned HIF act -1, PP1 counter 15*, FID counter -31, HCV NS3 hel inh -63 and PP5 inh 4.
`COc1cccc(-c2nnc(NC(=O)c3cccc(F)c3)o2)c1` gave HIF act 0, PP1 counter 14 and PP5 inh 4.
